We go through 17 molecules from ChEMBL document CHEMBL1122569, “Synthesis and antiinflammatory activity of [(cycloalkylmethyl)phenyl]acetic acids and related compounds” (1984).

Experiment [1] concerns Rattus norvegicus. In words: Analgesic activity on peroral administration against Scald induced pain in rat paw. The experiment is classed as functional. The note with it: for ED50: Rattus norvegicus, po, read-out: ID50 (the source's name). The method in brief: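 Male Wister Imamichi rats (~100 g), fasted 16 h. A hind paw was scalded at 57 °C for 6 s, then restimulated at 40 °C for 5 s. Compounds at 58–0.23 mg/kg in 0.5% tragacanth were given orally 2 h after scalding. Paw-lifting time over 30 s was recorded 1 and 2 h post-dose, and the mean used for % inhibition and ID50.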

The subject of experiment [2] is Rattus norvegicus. In words: Antiinflammatory activity on peroral administration against carrageenan paw edema. It counts as functional. Particulars: po, read-out: ID50 (the source's name). A digest of the protocol: (§1)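 Compound given; 30 min later 1% carrageenan in saline injected subcutaneously into the hind-paw plantar region. Paw volume measured just before and 3 h after carrageenan. ID50 from a least-squares regression line of percent inhibition against dose.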

Experiment [3] relates to Cavia porcellus. In words: Antipyretic activity on peroral administration against LPS-induced fever in guinea pig. It counts as functional. The note with it: po, read-out: ID50 (the source's name). A digest of the protocol: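 Female Hartley guinea pigs (300–350 g), fasted 16 h. Fever induced with E. coli LPS at 1 µg/kg i.v. Compounds were dosed at 6.3–0.23 mg/kg. Rectal temperature was taken 1 and 2 h after dosing and the mean used. ID50 by least-squares regression of % inhibition on dose.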

Experiment [4] relates to Rattus norvegicus. In words: Analgesic activity on peroral administration against scald induced pain in rat paw. The experiment is classed as functional. The note with it: po, read-out: ID50 (the source's name). The method in brief: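 Male Wister Imamichi rats (about 100 g), fasted 16 h, had one hind paw scalded in 57 °C water for 6 s, then re-dipped in 40 °C water for 5 s. Oral dosing in 0.5% tragacanth (58–0.23 mg/kg) followed 2 h after scalding. Paw-lifting time within 30 s was scored 1 and 2 h post-dose. The mean of the two readings gave percent inhibition and ID50.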

The subject of experiment [5] is Rattus norvegicus. In words: Antiinflammatory activity on peroral administration in rat determined by Randall-Slelitto test. It counts as functional. Particulars: po. The method in brief: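 Fasted male Wister Imamichi rats (60–90 g) received 20% brewer's yeast in the right hind paw. After 4 h, rats with pressure pain threshold below 10×30 g were dosed at 50–0.05 mg/kg. Animals were counted effective if the threshold rise exceeded twice the unmedicated control. ED50 by Litchfield–Wilcoxon.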

The subject of experiment [6] is Rattus norvegicus. In words: Gastric lesion activity on peroral administration in rat. The experiment is classed as functional. Particulars: po. The method in brief:
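Male Wister Imamichi rats (~120 g), fasted 16 h, dosed at 20–2.5 mg/kg. Killed 3.5 h later; stomachs opened along the greater curvature and rinsed with saline. Dark brown lesions of 0.5 mm length were counted under a stereomicroscope.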

In experiment [7] the test system is Cavia porcellus. In words: Analgesic activity on peroral administration against Bradykinin induced pain in guinea pig paw. The note with it: po.
Experiment [8] has as its system Rattus norvegicus. In words: Antiinflammatory activity on peroral administration against adjuvant arthritis in rat. It counts as functional. The note with it: po, read-out: ID50 (the source's name). A digest of the protocol:
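Female Lewis rats (160–200 g) received complete Freund adjuvant (heat-killed M. tuberculosis, 1 mg/mL in liquid paraffin) in the right hind paw. Dosing was 5.0–0.04 mg/kg once daily, days 0–20. Injected-paw swelling was measured by water displacement (day before vs day 21), as % inhibition versus untreated control. ID50 by least-squares regression.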

Experiment [9] relates to Rattus norvegicus. In words: Antiinflammatory activity on peroral administration against carrageenan induced rat paw edema. It counts as functional. The note with it: po, read-out: ID50 (the source's name). The method in brief: as §1
A general note: The carrageenan paw model is a standard test of acute inflammation.

Consider `CC(C(=O)O)c1ccc(CC2CCC/C2=N/O)cc1` (stereo not given), for which the ED50 with Rattus norvegicus [1] came to 4.9 mg/kg; with Rattus norvegicus [2], 1.3 mg/kg.

Regarding `O=C(O)Cc1ccc(CC2CCC/C2=N/O)cc1` (stereo not given), the ED50 in the experiment with Rattus norvegicus [1] was 15 mg/kg; in the experiment on Rattus norvegicus [2], 24.8 mg/kg.

In the case of `CC(C(=O)O)c1ccc(CC2CCCCC2=O)cc1` (stereo not given), the ED50 with Rattus norvegicus [1] amounted to 9.1 mg/kg; in the experiment on Rattus norvegicus [2] it was 1.2 mg/kg.

In the case of `CC(C(=O)O)c1ccc(/C=C2\CCCCCC2=O)cc1` (stereo not given), the ED50 in the experiment on Rattus norvegicus [1] and in the experiment with Rattus norvegicus [2] was greater than 100 mg/kg each time.

Regarding `CC(C(=O)O)c1ccc(CC2CCCCCC2=O)cc1` (stereo not given), the ED50 with Rattus norvegicus [1] and with Rattus norvegicus [2] was greater than 100 mg/kg in each case.

As to `O=C(O)Cc1ccc(CC2CCCC/C2=N/O)cc1` (stereo not given), the figures for the ED50 with Rattus norvegicus [1] and with Rattus norvegicus [2] were 31.1 mg/kg and 23.5 mg/kg, respectively.

For `CC(C(=O)O)c1ccc(CC2CCCC2)cc1` (stereo not given), the ED50 in the experiment with Rattus norvegicus [1] is 5.1 mg/kg; in the experiment on Rattus norvegicus [2] it was greater than 100 mg/kg.

On to `CC(C(=O)O)c1ccc(CC2CCCC/C2=N/O)cc1` (stereo not given), for which the ED50 is 3.6 mg/kg in the experiment with Rattus norvegicus [1] and 1.4 mg/kg in the experiment with Rattus norvegicus [2].

For `O=C(O)Cc1ccc(CC2CCCC2=O)cc1` (stereo not given), the ED50 came to 23 mg/kg in the experiment on Rattus norvegicus [1] and 9.1 mg/kg in the experiment with Rattus norvegicus [2].

As for `CC(C(=O)O)c1ccc(/C=C2\CCCC2=O)cc1` (stereo not given), the ED50 in the experiment on Rattus norvegicus [1] is 1.3 mg/kg; in the experiment with Rattus norvegicus [2], 1.5 mg/kg.

With `CC(C(=O)O)c1ccc(CC2CCCCC/C2=N/O)cc1` (stereo not given), the ED50 in the experiment on Rattus norvegicus [1] and in the experiment on Rattus norvegicus [2] was greater than 100 mg/kg in each case.

As to `O=C(O)Cc1ccc(CC2CCCCC2=O)cc1` (stereo not given), the ED50 came out at 53.8 mg/kg in the experiment with Rattus norvegicus [1] and 45.7 mg/kg with Rattus norvegicus [2].

On to `CC(C)Cc1ccc(C(C)C(=O)O)cc1` (stereo not given) [IBUPROFEN], for which, in the experiment on Rattus norvegicus [1], the ED50 worked out at 15.9 mg/kg.

Take `COc1ccc2c(c1)c(CC(=O)O)c(C)n2C(=O)c1ccc(Cl)cc1` [INDOMETHACIN]: the ED50 in the experiment on Cavia porcellus [3] came to 9.5 mg/kg; with Rattus norvegicus [1] it was 3.5 mg/kg; in the experiment with Rattus norvegicus [4] it was 3.5 mg/kg; in the experiment with Rattus norvegicus [5], 2.8 mg/kg; in the experiment on Rattus norvegicus [2] it was 2.2 mg/kg; in the experiment on Cavia porcellus [7] it was 8.3 mg/kg. This molecule had a UD50 with Rattus norvegicus [6] of 6.4 mg/kg.

In the case of `CC(C(=O)[O-])c1ccc(CC2CCCC2=O)cc1.[Na+]` (stereo not given) [LOXOPROFEN SODIUM], the ED50 in the experiment with Cavia porcellus [3] was determined as 0.76 mg/kg; in the experiment with Rattus norvegicus [1] it was 0.76 mg/kg; with Rattus norvegicus [5] it was 0.13 mg/kg; in the experiment on Rattus norvegicus [8] it was 0.59 mg/kg; in the experiment with Rattus norvegicus [2] it was 1.2 mg/kg; in the experiment with Cavia porcellus [7] it was 0.4 mg/kg. For the same molecule, the UD50 in the experiment with Rattus norvegicus [6] is 16.1 mg/kg.

For the molecule `CC(C(=O)O)c1ccc(CC2CCCC2=O)cc1` (stereo not given) [LOXOPROFEN], the ED50 came out at 0.8 mg/kg with Rattus norvegicus [1] and 1.7 mg/kg in the experiment with Rattus norvegicus [2].

Regarding `CC(C(=O)O)c1ccc(/C=C2\CCCCC2=O)cc1` (stereo not given) [PELUBIPROFEN], the ED50 in the experiment with Cavia porcellus [3] came to 1.5 mg/kg; in the experiment on Rattus norvegicus [1] it was 1.8 mg/kg; in the experiment with Rattus norvegicus [5] it was 0.94 mg/kg; with Rattus norvegicus [8], 0.06 mg/kg; in the experiment with Rattus norvegicus [9], 1.2 mg/kg; with Rattus norvegicus [2], 0.9 mg/kg. Besides, in the experiment with Cavia porcellus [7], the ED50 is 4.5 mg/kg. The ID50 in the experiment on Rattus norvegicus [1] amounted to 1.7 mg/kg. For the same molecule, in the experiment on Rattus norvegicus [6], the UD50 was determined as 14.3 mg/kg.
